Laboratory results published in ChEMBL document CHEMBL1121415, “Inhibition of histamine-induced gastric secretion by flavone-6-carboxylic acids” (1980).
Several values for one entry are separate records, joined by “and”; a condition that tells them apart may be missing. Equal entries are not always repeated.

What was measured:
Type in all cases: functional
Rattus norvegicus [1] = assay: Inhibition of histamine-induced gastric acid secretion in the rat following 80 mg/kg s.c. administration.; conditions: Stomach, sc
How it was run: (§1)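 Compound was given subcutaneously at 1 mL/kg to 48-h-fasted rats in groups of 10; controls received saline. Pylorus ligation under ether followed 30 min later. Histamine 2.5 mg/kg sc was given at 15-min intervals for 3 h. Gastric juice was titrated with 0.02 N NaOH to pH 7.0 to give total acid output, expressed as % mean inhibition vs controls, with ANOVA.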

Rattus norvegicus [2] = assay: The compound was tested for its ability to inhibit histamine-induced gastric acid secretion in the rat at a dose of 70 mg/kg, sc; conditions: Stomach, route subcutaneous; how it was run: as §1
Rattus norvegicus [3] = assay: The compound was tested for its ability to inhibit histamine-induced gastric acid secretion in the rat at a dose of 76 mg/kg, sc; conditions: Stomach, route subcutaneous; how it was run: as §1
Rattus norvegicus [4] = assay: Determined as […] and at 150 mg/kg peroral dose; conditions: route oral
How it was run: (§2)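 Rats fasted 48 h with water ad libitum, in groups of 10, were dosed orally by gavage at 1 mL/kg; controls received saline. After 30 min, under ether, the pylorus was ligated. Histamine 2.5 mg/kg sc was given right after surgery and every 15 min for 3 h. Gastric juice was titrated with 0.02 N NaOH to pH 7.0 ± 0.1 as mequiv H+/100 g. Mean % inhibition vs controls was tested by ANOVA.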

Rattus norvegicus [5] = assay: Gastric juice volume when tested orally in rat ligated stomach preparation at 200 mg/kg peroral dose; conditions: route oral
How it was run: (§3)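 Orally gavaged rats (1 mL/kg; saline controls; 48-h fast, groups of 10) had pylorus ligation under ether 30 min post-dose. They then received histamine 2.5 mg/kg sc every 15 min for 3 h. At sacrifice, stomach contents were aspirated and the gastric juice volume in mL was recorded. Results are given as mean ± SD.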

Rattus norvegicus [6] = assay: Gastric juice volume when tested orally in rat ligated stomach preparation at 150 mg/kg peroral dose; conditions: route oral; how it was run: as §3
Rattus norvegicus [7] = assay: Gastric juice volume when tested orally in rat ligated stomach preparation at 100 mg/kg peroral dose; conditions: route oral; how it was run: as §3
Rattus norvegicus [8] = assay: Determined as […] and at 50 mg/kg peroral dose; conditions: route oral; how it was run: as §2
Rattus norvegicus [9] = assay: Determined as […] and at 100 mg/kg peroral dose; conditions: route oral; how it was run: as §2
Rattus norvegicus [10] = assay: % inhibition in total acid secretion when tested orally in rat ligated stomach preparation at 100 mg/kg peroral dose; conditions: route oral; how it was run: as §2
Rattus norvegicus [11] = assay: Gastric juice volume when tested orally in rat ligated stomach preparation at 50 mg/kg peroral dose; conditions: route oral; how it was run: as §3
Rattus norvegicus [12] = assay: Determined as […] and at 200 mg/kg peroral dose; conditions: route oral; how it was run: as §2
Rattus norvegicus [13] = assay: % inhibition in total acid secretion when tested orally in rat ligated stomach preparation at 200 mg/kg peroral dose; conditions: route oral; how it was run: as §2
Rattus norvegicus [14] = assay: The compound was tested for its ability to inhibit histamine-induced gastric acid secretion in the rat at a dose of 60 mg/kg, sc; conditions: Stomach, route subcutaneous; how it was run: as §1
Rattus norvegicus [15] = assay: The compound was tested for its ability to inhibit histamine-induced gastric acid secretion in the rat at a dose of 66 mg/kg, sc; conditions: Stomach, route subcutaneous; how it was run: as §1
Rattus norvegicus [16] = assay: The compound was tested for its ability to inhibit histamine-induced gastric acid secretion in the rat at a dose of 90 mg/kg, sc; conditions: Stomach, route subcutaneous; how it was run: as §1
Rattus norvegicus [17] = assay: % inhibition in total acid secretion when tested orally in rat ligated stomach preparation at 150 mg/kg peroral dose; conditions: route oral; how it was run: as §2
Rattus norvegicus [18] = assay: % inhibition in total acid secretion when tested orally in rat ligated stomach preparation at 75 mg/kg peroral dose; conditions: route oral; how it was run: as §2
Rattus norvegicus [19] = assay: Gastric juice volume when tested orally in rat ligated stomach preparation at 75 mg/kg peroral dose; conditions: route oral; how it was run: as §3
Rattus norvegicus [20] = assay: Determined as […] and at 75 mg/kg peroral dose; conditions: route oral; how it was run: as §2

`COc1ccc(-c2oc3ccc(C(=O)O)cc3c(=O)c2OC)cc1` was tested, and the inhibition in vivo at 80 mg/kg (Rattus norvegicus [1]) was 22%.
With `CS(=O)(=O)c1ccc(-c2cc(=O)c3cc(C(=O)O)ccc3o2)cc1` the inhibition in vivo at 70 mg/kg (Rattus norvegicus [2]) was 41%.
Molecule `CC(C)c1ccc(-c2oc3ccc(C(=O)O)cc3c(=O)c2O)cc1` has an inhibition in vivo at 80 mg/kg (Rattus norvegicus [1]) of 24%.
With `O=C(O)c1ccc2oc(-c3ccccc3Br)c(O)c(=O)c2c1` the inhibition in vivo at 80 mg/kg (Rattus norvegicus [1]) was 22%.
Work on `CCCCCCOc1ccc(-c2oc3ccc(C(=O)O)cc3c(=O)c2OC)cc1` yielded an inhibition in vivo at 76 mg/kg (Rattus norvegicus [3]) of -12%.
`CCCCCCc1ccc(-c2cc(=O)c3cc(C(=O)O)ccc3o2)cc1` gave an inhibition in vivo at 80 mg/kg (Rattus norvegicus [1]) of 2%.
With `Cc1ccc(-c2oc3ccc(C(=O)O)cc3c(=O)c2OC(C)C)cc1` the inhibition in vivo at 80 mg/kg (Rattus norvegicus [1]) was 8%.
With `O=C(O)c1ccc2oc(-c3ccc(Cl)cc3)c(O)c(=O)c2c1` the inhibition in vivo at 80 mg/kg (Rattus norvegicus [1]) was -19%.
Work on `COc1ccc(-c2oc3ccc(C(=O)O)cc3c(=O)c2O)cc1` yielded an inhibition in vivo at 80 mg/kg (Rattus norvegicus [1]) of 24%.
`O=C(O)c1ccc(-c2oc3ccc(C(=O)O)cc3c(=O)c2O)cc1` gave an inhibition in vivo at 80 mg/kg (Rattus norvegicus [1]) of 23%.
In the case of `COc1ccc(-c2oc3ccc(C(=O)O)cc3c(=O)c2OC(C)C)cc1`, the “mequiv of HCl” value (Rattus norvegicus [4]) is reported as 0.161, the Volume (Rattus norvegicus [5]) is reported as 3.68 mL and the Volume (Rattus norvegicus [6]) is reported as 4.8 mL. The Volume (Rattus norvegicus [7]) was 5.16 mL, the “mequiv of HCl” value (Rattus norvegicus [8]) was 0.238 and the “mequiv of HCl” value (Rattus norvegicus [9]) was 0.226. The Inhibition (Rattus norvegicus [10]) was 4% and 9%, the Volume (Rattus norvegicus [11]) was 5.13 mL and the inhibition in vivo at 80 mg/kg (Rattus norvegicus [1]) was 35%. For the same molecule, the “mequiv of HCl” value (Rattus norvegicus [12]) was 0.101 and the Inhibition (Rattus norvegicus [13]) was 34% and 59%.
With `COc1c(-c2ccc(Cl)cc2)oc2ccc(C(=O)O)cc2c1=O` the inhibition in vivo at 80 mg/kg (Rattus norvegicus [1]) was 34%.
Molecule `COc1ccc(-c2cc(=O)c3cc(C(=O)O)ccc3o2)cc1` has an inhibition in vivo at 80 mg/kg (Rattus norvegicus [1]) of 13%.
Molecule `Cc1ccc(-c2oc3ccc(C(=O)O)cc3c(=O)c2O)cc1` has an inhibition in vivo at 80 mg/kg (Rattus norvegicus [1]) of -6%.
With `CCOc1ccc(-c2oc3ccc(C(=O)O)cc3c(=O)c2OC(C)C)cc1` the inhibition in vivo at 60 mg/kg (Rattus norvegicus [14]) was 18%.
`Cc1ccccc1-c1oc2ccc(C(=O)O)cc2c(=O)c1O` showed an inhibition in vivo at 80 mg/kg (Rattus norvegicus [1]) of 15%.
Work on `O=C(O)c1ccc2oc(-c3ccc(F)cc3)cc(=O)c2c1` yielded an inhibition in vivo at 80 mg/kg (Rattus norvegicus [1]) of 21%.
With `CC(C)Oc1c(-c2ccc(C(C)C)cc2)oc2ccc(C(=O)O)cc2c1=O` the inhibition in vivo at 80 mg/kg (Rattus norvegicus [1]) was 20%.
In the case of `COc1c(-c2ccc(F)cc2)oc2ccc(C(=O)O)cc2c1=O`, the inhibition in vivo at 70 mg/kg (Rattus norvegicus [2]) is reported as 4%.
With `COc1c(-c2ccc(C)cc2)oc2ccc(C(=O)O)cc2c1=O` the inhibition in vivo at 80 mg/kg (Rattus norvegicus [1]) was 4%.
For `COc1cccc(-c2oc3ccc(C(=O)O)cc3c(=O)c2OC(C)C)c1`, the inhibition in vivo at 66 mg/kg (Rattus norvegicus [15]) was 12%.
`CC(C)c1ccc(-c2cc(=O)c3cc(C(=O)O)ccc3o2)cc1` showed an inhibition in vivo at 80 mg/kg (Rattus norvegicus [1]) of 19%.
`CCCCCCOc1ccc(-c2oc3ccc(C(=O)O)cc3c(=O)c2O)cc1` was tested, and the inhibition in vivo at 80 mg/kg (Rattus norvegicus [1]) was -11%.
With `COc1cc(-c2oc3ccc(C(=O)O)cc3c(=O)c2O)cc(OC)c1OC` the inhibition in vivo at 80 mg/kg (Rattus norvegicus [1]) was 24%.
For `COc1c(-c2ccc(C(C)C)cc2)oc2ccc(C(=O)O)cc2c1=O`, the inhibition in vivo at 80 mg/kg (Rattus norvegicus [1]) was 18%.
Work on `C/N=C(\S)NCCCCc1c[nH]cn1` [BURIMAMIDE] yielded an inhibition in vivo at 90 mg/kg (Rattus norvegicus [16]) of 49%.
In the case of `CNC(=S)NCCSCc1[nH]cnc1C` [METIAMIDE], the “mequiv of HCl” value (Rattus norvegicus [4]) is reported as 0.064, the inhibition in vivo at 150 mg/kg (Rattus norvegicus [17]) is reported as 76% and the Volume (Rattus norvegicus [6]) is reported as 1.7 mL. The inhibition in vivo at 75 mg/kg (Rattus norvegicus [18]) was 46%, the Volume (Rattus norvegicus [19]) was 2.99 mL and the “mequiv of HCl” value (Rattus norvegicus [20]) was 0.148.
